Assay results published in PMC11984575 (Neurobiology of Pain, 2025).
“Also recorded” adds a separate entry of the source.

Key:
[1] = system: rat NaV1.8 channels; conditions: cited from earlier work; for potency in rats: ref Gilchrist et al., 2024, Osteen et al., 2025
[2] = system: rat SNL model; conditions: cited from earlier work
[3] = system: NaV1.8; conditions: blocks more current as stimulation rate increases; ref Payne et al., 2015; cited from earlier work
[4] = biological target: rodent NaV1.8 channel (Rattus norvegicus, UniProt Q62968); assay type: cell-based
[5] = biological target: T1, human NaV1.8 (Homo sapiens, UniProt Q9Y5Y9); assay type: cell-based
[6] = biological target: T1, human NaV1.8; assay: Automated patch clamp; assay type: cell-based; conditions: train of 10 pulses at 1 Hz vs first pulse
[7] = biological target: human NaV1.1 (Homo sapiens, UniProt P35498); assay: Automated patch clamp; assay type: cell-based
[8] = biological target: human NaV1.2 (Homo sapiens, UniProt Q99250); assay: Automated patch clamp; assay type: cell-based
[9] = biological target: human NaV1.3 (Homo sapiens, UniProt Q9NY46); assay: Automated patch clamp; assay type: cell-based
[10] = biological target: human NaV1.4 (Homo sapiens, UniProt P35499); assay: Automated patch clamp; assay type: cell-based; conditions: vs human NaV1.8
[11] = biological target: human NaV1.5 (Homo sapiens, UniProt Q14524); assay: Automated patch clamp; assay type: cell-based
[12] = biological target: human NaV1.6 (Homo sapiens, UniProt Q9UQD0); assay: Automated patch clamp; assay type: cell-based
[13] = biological target: human NaV1.7 (Homo sapiens, UniProt Q15858); assay: Automated patch clamp; assay type: cell-based
[14] = biological target: human NaV1.9 (Homo sapiens, UniProt Q9UI33); assay: Automated patch clamp; assay type: cell-based
[15] = Rat plasma protein binding; assay type: in vitro ADME
[16] = biological target: Chimera 1: NaV1.5(1–711) – NaV1.8(660–890) – NaV1.5(940–2015) (Homo sapiens, UniProt Q14524+Q9Y5Y9); assay: QPatch II sodium currents of chimeric NaV channel in FS-293 HEK cells; assay type: cell-based
In short: (§1)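 Chimeric NaV1.5/NaV1.8 constructs electroporated into FS-293 HEK cells; currents recorded on QPatch II. External (mM): 150 NaCl, 5 KCl, 2 CaCl2, 1 MgCl2, 10 HEPES, 12 dextrose, pH 7.3 (NaOH), 330 Osm. Steps from −90 to +10 mV; IC50 by non-linear regression, bounds 0–1, Hill slope free.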

[17] = biological target: Chimera 2: NaV1.8(1–399) – NaV1.5(416–1199) – NaV1.8(1148–1956) (Homo sapiens, UniProt Q14524+Q9Y5Y9); assay: as above; assay type: cell-based; conditions: VSDII of NaV1.5 swapped into NaV1.8
In short: as §1

[18] = biological target: Chimera A: NaV1.5(1–770) – NaV1.8(719–751) – NaV1.5(804–2015) (Homo sapiens, UniProt Q14524+Q9Y5Y9); assay: as above; assay type: cell-based
In short: as §1

[19] = biological target: Chimera B: NaV1.8(1–718) – NaV1.5(771–803) – NaV1.8(752–1956) (Homo sapiens, UniProt Q14524+Q9Y5Y9); assay: as above; assay type: cell-based; conditions: VSDIIS3 of NaV1.5 in NaV1.8
In short: as §1

[20] = system: wild-type Sprague-Dawley rats; assay: Capsaicin nocifensive behavior; assay type: in vivo, rat; conditions: 10 mg/kg PO, 1 h before capsaicin
In short: (§2)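 Male rats, humanized or wild-type Sprague-Dawley, acclimated to chamber twice beforehand and 15 min on test day. Test compound given PO 1 h before intradermal capsaicin (25 μL, 0.01 %, in ethanol/Tween80/saline 20:7:73) into left hind paw. Flinches counted over 5 min; blinded, randomized order. Wild-type: n = 10/group, Student's t-test. Humanized dose-response: per-animal % inhibition of vehicle mean fitted against unbound plasma level (tail-vein blood post-test) for in vivo IC50.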

[21] = system: humanized NaV1.8 rats; assay: Capsaicin nocifensive behavior; assay type: in vivo, rat
In short: as §2

[22] = system: humanized NaV1.8 rats; assay: CFA-induced thermal hyperalgesia; assay type: in vivo, rat; conditions: one hour post dosing; for hind paw withdrawal latency vs vehicle (thermal hyperalgesia): 24 h after CFA
In short: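 Male humanized NaV1.8 rats; baseline Hargreaves latency as mean of two trials, 20 s cutoff. CFA (50 μL, 1 mg/mL) given intraplantar into mid-plantar hind paw; latencies retested at 24 h. Rats then randomized to PO vehicle or test compound (1 or 10 mg/kg), or diclofenac 80 mg/kg ip. Latency read 1 h post-dose; blinded; n = 20/group; two-way ANOVA with Bonferroni; mean ± SD.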

[23] = system: humanized NaV1.8 rats; assay: Spinal nerve ligation; assay type: in vivo, rat; conditions: one-hour post-dosing
In short: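 Male humanized NaV1.8 rats; baseline von Frey PWT (Up-Down, plantar) <9 g excluded. Under isoflurane, L6 transverse process removed; L5 spinal nerve tightly ligated and cut. After 1 week, PWT >6 g excluded. Day 1: PO vehicle (10 % Tween 80) or 10 mg/kg; after 4-day washout and reassessment, PO vehicle or 1 mg/kg. PWT read 1 h post-dose; blinded; mixed-effects model, Bonferroni; mean ± SD.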

[24] = Total plasma exposure in CFA and SNL studies; assay type: in vivo, rat; conditions: for Total plasma exposure: SNL study, approximately 1-hour post-dosing; for concentration at 4 h: rat, plasma, po
In short: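 Tail-vein blood for total plasma levels after PO test compound (1 or 10 mg/kg): in CFA rats at 4 h post-dose, in SNL rats right after mechanical testing, about 1 h post-dose.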

[25] = system: all other recombinant human NaV channel isoforms; conditions: highest concentrations tested (30–34 uM); ref Vardigan et al., 2024; cited from earlier work

T1 sequence (Q9Y5Y9 whole entry): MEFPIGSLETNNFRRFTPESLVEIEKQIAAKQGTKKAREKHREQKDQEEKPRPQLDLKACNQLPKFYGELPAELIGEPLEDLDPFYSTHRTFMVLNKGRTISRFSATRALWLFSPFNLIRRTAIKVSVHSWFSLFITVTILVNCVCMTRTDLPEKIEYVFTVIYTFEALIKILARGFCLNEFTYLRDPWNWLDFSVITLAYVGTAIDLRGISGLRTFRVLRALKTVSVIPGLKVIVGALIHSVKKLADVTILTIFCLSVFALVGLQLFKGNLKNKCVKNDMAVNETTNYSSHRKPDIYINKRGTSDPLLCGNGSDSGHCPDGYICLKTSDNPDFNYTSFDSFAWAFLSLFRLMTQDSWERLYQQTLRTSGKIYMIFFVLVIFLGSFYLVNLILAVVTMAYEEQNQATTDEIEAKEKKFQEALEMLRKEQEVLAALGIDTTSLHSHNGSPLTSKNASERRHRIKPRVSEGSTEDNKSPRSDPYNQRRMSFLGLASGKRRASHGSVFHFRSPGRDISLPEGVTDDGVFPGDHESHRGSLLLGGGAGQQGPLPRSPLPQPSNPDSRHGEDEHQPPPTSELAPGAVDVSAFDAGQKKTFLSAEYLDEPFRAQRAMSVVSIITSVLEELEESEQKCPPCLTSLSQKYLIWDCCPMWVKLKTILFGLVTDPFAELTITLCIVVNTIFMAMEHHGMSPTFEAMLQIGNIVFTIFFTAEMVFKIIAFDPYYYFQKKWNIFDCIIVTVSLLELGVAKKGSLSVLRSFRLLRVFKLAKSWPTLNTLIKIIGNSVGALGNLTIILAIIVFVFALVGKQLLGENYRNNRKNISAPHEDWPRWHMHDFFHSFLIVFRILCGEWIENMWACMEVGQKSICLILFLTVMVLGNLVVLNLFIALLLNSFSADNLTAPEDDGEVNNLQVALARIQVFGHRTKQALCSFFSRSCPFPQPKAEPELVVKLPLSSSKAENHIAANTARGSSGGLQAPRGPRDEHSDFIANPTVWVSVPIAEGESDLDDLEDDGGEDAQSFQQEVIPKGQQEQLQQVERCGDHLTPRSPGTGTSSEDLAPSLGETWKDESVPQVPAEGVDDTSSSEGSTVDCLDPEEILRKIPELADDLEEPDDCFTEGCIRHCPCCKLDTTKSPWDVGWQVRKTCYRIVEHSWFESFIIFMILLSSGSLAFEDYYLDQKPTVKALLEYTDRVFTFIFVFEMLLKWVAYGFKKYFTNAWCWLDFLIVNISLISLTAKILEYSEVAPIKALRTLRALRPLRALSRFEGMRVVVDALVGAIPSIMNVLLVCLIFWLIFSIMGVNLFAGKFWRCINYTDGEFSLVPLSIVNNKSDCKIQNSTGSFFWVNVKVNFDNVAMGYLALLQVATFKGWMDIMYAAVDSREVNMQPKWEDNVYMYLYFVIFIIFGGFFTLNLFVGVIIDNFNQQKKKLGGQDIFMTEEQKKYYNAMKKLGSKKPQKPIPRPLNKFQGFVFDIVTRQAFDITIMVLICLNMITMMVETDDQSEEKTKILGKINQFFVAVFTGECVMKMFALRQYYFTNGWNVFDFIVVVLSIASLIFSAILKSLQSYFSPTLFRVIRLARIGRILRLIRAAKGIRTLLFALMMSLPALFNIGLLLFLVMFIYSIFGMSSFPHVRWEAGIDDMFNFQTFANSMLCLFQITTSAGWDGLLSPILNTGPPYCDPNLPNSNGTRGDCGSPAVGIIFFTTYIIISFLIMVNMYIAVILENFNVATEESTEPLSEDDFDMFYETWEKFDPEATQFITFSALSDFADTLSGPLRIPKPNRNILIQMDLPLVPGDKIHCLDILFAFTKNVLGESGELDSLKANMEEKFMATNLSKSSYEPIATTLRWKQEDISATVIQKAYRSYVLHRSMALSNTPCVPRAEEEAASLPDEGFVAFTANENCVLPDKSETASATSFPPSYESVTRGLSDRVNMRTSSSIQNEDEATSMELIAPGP
human NaV1.3, sequence (Q9NY46 whole entry): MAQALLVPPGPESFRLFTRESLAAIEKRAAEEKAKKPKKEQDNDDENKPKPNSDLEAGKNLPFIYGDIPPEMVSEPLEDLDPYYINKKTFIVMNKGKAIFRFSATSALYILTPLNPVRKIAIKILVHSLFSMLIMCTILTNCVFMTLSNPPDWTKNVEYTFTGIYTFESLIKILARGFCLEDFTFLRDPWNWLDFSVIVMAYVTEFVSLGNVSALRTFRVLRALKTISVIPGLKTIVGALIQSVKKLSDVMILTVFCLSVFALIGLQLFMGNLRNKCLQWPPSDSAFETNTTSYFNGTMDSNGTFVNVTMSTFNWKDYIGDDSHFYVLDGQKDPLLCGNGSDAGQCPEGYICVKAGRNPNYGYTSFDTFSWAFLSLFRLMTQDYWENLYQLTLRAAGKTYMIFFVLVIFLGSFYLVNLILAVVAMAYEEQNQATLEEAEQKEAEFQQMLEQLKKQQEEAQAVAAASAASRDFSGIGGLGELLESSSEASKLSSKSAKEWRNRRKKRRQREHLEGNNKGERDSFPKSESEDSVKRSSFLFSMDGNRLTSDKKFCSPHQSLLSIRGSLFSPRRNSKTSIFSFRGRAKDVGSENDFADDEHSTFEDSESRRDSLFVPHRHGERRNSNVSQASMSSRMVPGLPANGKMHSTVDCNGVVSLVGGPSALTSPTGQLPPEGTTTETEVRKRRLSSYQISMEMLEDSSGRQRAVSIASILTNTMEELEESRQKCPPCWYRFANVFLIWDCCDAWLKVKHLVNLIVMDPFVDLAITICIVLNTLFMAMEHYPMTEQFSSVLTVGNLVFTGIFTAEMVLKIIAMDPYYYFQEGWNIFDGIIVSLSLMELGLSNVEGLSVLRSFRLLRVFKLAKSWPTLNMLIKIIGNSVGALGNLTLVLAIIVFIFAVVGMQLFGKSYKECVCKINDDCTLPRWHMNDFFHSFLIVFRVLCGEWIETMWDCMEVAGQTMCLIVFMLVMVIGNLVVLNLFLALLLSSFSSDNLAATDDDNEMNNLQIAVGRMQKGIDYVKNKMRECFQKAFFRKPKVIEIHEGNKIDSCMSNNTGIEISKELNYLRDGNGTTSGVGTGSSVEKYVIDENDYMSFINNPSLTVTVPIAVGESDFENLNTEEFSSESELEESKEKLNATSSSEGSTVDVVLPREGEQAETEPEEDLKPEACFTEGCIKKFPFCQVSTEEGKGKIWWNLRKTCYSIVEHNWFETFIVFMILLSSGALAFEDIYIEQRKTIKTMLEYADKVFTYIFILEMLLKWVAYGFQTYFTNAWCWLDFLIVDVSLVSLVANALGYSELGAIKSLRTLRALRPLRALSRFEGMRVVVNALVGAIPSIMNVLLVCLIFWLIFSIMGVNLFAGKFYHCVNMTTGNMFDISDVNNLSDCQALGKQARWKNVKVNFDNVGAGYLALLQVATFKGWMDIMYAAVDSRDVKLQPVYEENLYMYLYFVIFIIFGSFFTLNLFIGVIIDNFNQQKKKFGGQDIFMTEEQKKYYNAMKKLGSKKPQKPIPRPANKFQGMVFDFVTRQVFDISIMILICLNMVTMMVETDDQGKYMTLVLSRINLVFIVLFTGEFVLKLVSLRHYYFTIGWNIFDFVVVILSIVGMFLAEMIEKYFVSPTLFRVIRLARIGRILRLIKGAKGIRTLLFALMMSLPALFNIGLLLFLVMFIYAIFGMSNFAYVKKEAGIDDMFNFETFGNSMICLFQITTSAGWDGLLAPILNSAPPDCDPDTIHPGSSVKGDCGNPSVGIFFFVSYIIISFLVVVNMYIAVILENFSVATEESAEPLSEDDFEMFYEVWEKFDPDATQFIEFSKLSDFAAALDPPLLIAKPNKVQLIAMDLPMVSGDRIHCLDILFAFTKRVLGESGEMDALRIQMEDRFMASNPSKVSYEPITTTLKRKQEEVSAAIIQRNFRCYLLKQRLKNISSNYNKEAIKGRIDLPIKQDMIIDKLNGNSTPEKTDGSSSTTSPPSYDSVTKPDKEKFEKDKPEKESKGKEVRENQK

Compound: Cc1cc(F)ccc1Oc1ncc(C(F)(F)F)cc1C(=O)Nc1cccc([S@](C)(=N)=O)c1 [LTGO-33]
- potency in rats [1]: reduced potency in rats

Compound: CNC(=O)c1ccc(-c2cc(Cl)cc(Cl)c2Cl)c(N)n1 [PF-01247324]
- neuropathic pain in rat SNL model ([2]; rat, ref Payne et al., 2015): reversed neuropathic pain in the rat SNL model
- frequency dependency [3]: demonstrates frequency dependency

Compound: Cc1ccc(C(=O)Nc2ccnc(S(N)(=O)=O)c2)c(N2CCCC(F)(F)CC2)n1 [MSD199, 2-(4,4-difluoroazepan-1-yl)-6-methyl-N-(2-sulfamoylpyridin-4-yl)-nicotinamide]
- IC50 [4]: 4.83 µM
- IC50 [5]: 0.0056 µM
- frequency dependency [6]: does not display frequency dependency
- IC50 [7]: > 33.6 µM
- IC50 [8]: > 33.6 µM
- IC50 [9]: > 33.6 µM
- selectivity over recombinant human NaV1.4 channel [10]: ~2000 fold
- IC50 [11]: > 33.6 µM
- IC50 [12]: > 33.6 µM
- IC50 [13]: > 33.6 µM
- IC50 [14]: > 33 µM
- fraction unbound [15]: 0.15
- IC50 [16]: 0.0011 µM
- sodium current inhibition, Chimera 2 [17]: disruption of sodium current inhibition
- IC50 [18]: 0.0086 µM
- potency, Chimera B [19]: abolished the potency
- effect on capsaicin-induced nocifensive behavior [20]: had no effect; also recorded: no observable impact
- nocifensive responses vs vehicle, dose-response ([21]; 1 mg/kg PO (Fig. 2C)): significantly lower than vehicle
- nocifensive responses vs vehicle, dose-response ([21]; 3 mg/kg PO (Fig. 2C)): significantly lower than vehicle
- nocifensive responses vs vehicle, dose-response ([21]; 10 mg/kg PO (Fig. 2C)): significantly lower than vehicle
- effect on capsaicin-induced nocifensive behavior ([21]; 10 mg/kg PO, 1 h before capsaicin (Fig. 2B), 10 mg/kg): significantly blocked
- hind paw withdrawal latency vs vehicle (thermal hyperalgesia) ([22]; 1 mg/kg PO): but not at 1 mg/kg, significantly increased
- hind paw withdrawal latency vs vehicle (thermal hyperalgesia) ([22]; 10 mg/kg PO): significantly increased
- paw withdrawal thresholds vs vehicle (mechanical allodynia) ([23]; 1 mg/kg PO): no significant antiallodynic effects; also recorded: did not significantly alter paw withdrawal thresholds
- paw withdrawal thresholds vs vehicle (mechanical allodynia) ([23]; 10 mg/kg PO): demonstrated significant antiallodynic effects; also recorded: significant reversal of mechanical allodynia
- Total plasma exposure ([24]; 1 mg/kg PO): 73.06 ± 4.71 nM
- Total plasma exposure ([24]; 10 mg/kg PO): 1117 ± 84.19 nM
- concentration at 4 h ([24]; 1 mg/kg): 20.1 ± 5.1 nM
- concentration at 4 h ([24]; 10 mg/kg): 199 ± 27.3 nM
- inhibition of all other recombinant human NaV channel isoforms [25]: no inhibition

Compound: O=C(O)Cc1ccccc1Nc1c(Cl)cccc1Cl [Diclofenac, reference compound]
- thermal hyperalgesia vs vehicle ([22]; 80 mg/kg intraperitoneal, positive control): reversed thermal hyperalgesia

Compound: COc1c([C@H]2[C@H](C(=O)Nc3ccnc(C(N)=O)c3)O[C@@](C)(C(F)(F)F)[C@H]2C)ccc(F)c1F [VX-548]
- potency in rats [1]: reduced potency in rats

Compound: COc1cc(NC(=O)c2ccc(-c3ccc(Cl)cc3)o2)cc(OC)c1 [Molecule A-803467]
- SNL-induced mechanical allodynia ([2]; rodents, ref Jarvis et al., 2007): demonstrated reversal of SNL-induced mechanical allodynia
- potency in wildtype rodents ([1]; ref Jarvis et al., 2007): exhibited reduced potency in wildtype rodents
